In data set [1] the test system is Mycobacterium tuberculosis. The data set can be described thus: Antimycobacterial activity against Mycobacterium tuberculosis H37Rv assessed as bacterial growth inhibition incubated for 10 days under anerobic condition followed by incubation under ambient gaseous condition for […] by low oxygen recovery assay. The data set is classed as functional. The essentials:
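Read-out is MIC90, the lowest concentration giving 90% growth inhibition of M.tb H37Rv, in µg/mL. Bacteria were held under non-replicating, low-oxygen conditions (LORA).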

Data set [2] deals with T1, hERG (KCNH2) (Homo sapiens, UniProt Q12809). The data set is described as follows: Inhibition of human ERG at 3 uM relative to control.
The test system of data set [3] is Mycobacterium tuberculosis. The data set is described as follows: Antimycobacterial activity against Mycobacterium tuberculosis H37Rv assessed as bacterial growth inhibition under replicating, aerobic condition by microplate Alamar blue assay. The data set is classed as functional. The essentials:
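Read-out is MIC90, the lowest concentration giving 90% growth inhibition of M.tb H37Rv, in µg/mL. Bacteria were grown under aerobic, replicating conditions (MABA).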

Data set [4] deals with T1, hERG (KCNH2). The data set is described as follows: Inhibition of human ERG at 10 uM relative to control.
The nature of data set [5]: AUC (0 to infinity) in CD-1 mouse at 10 mg/kg, po via gavage administered as single dose. The data set is classed as ADME, organism-based. The arrangement: dose 10 mg/kg, route oral, time infinity. The following applies: in vivo. The essentials:
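Male CD-1 mice given a single 10 mg/kg dose by oral gavage. Exposure is reported as area under the curve from 0 to infinity in µg*h/mL.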

The next data set deals with Vero. The data set is described as follows: Cytotoxicity against African green monkey Vero cells assessed as reduction in cell viability incubated for 72 hrs by […] assay. The data set is classed as cell-based. The following applies: Chlorocebus sabaeus.
Data set [6] deals with Voltage-gated inwardly rectifying potassium channel KCNH2 (Homo sapiens, UniProt Q12809). The data set is described as follows: Inhibition of human ERG.
Data set [7] can be described thus: Clearance in CD-1 mouse at 2 to 3 mg/kg, iv administered as single bolus dose. The note with it: in vivo. The data set is classed as ADME, organism-based. The essentials: (§1)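 Male CD-1 mice received a single intravenous bolus at 2–3 mg/kg. Reported values are IV clearance and the apparent volume of distribution during the terminal phase, in L/kg.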
Data set [8] in a line: Intrinsic clearance in mouse liver microsomes assessed per mg protein. Type of data set: ADME, Microsome. The following applies: read-out: CLH. The essentials:
(§2)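 Clearance of compound by human or mouse liver microsomes, expressed as µL/min/mg protein.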
On the technique in general: Liver microsomes are vesicles of endoplasmic reticulum, rich in cytochrome P450 enzymes.

A short description of data set [9]: Intrinsic clearance in human liver microsomes assessed per mg protein. The data set is classed as ADME, Microsome. The following applies: read-out: CLH. The method in brief:
as §2

The nature of data set [10]: Apparent volume of distribution during terminal phase in CD-1 mouse at 2 to 3 mg/kg, iv administered as single bolus dose. The data set is classed as ADME, organism-based. The following applies: in vivo. The essentials: as §1
A short description of data set [11]: Oral bioavailability in CD-1 mouse at 10 mg/kg administered via gavage as single dose. The data set is classed as ADME, organism-based. The note with it: in vivo.
Data set [12] is described as follows: Protein binding in human plasma. Type of data set: ADME, cell-free. The following applies: read-out: PPB.

The MIC90 is the lowest concentration that inhibits either 90% of growth or 90% of the strains tested, depending on the study. Usually inhibition stands for the relative decrease from the control value, in per cent. A word on the AUC(0-inf): it is the area under the concentration-time curve extrapolated to infinity. A word on the IC50: it is the concentration that gives 50% inhibition. The term clearance denotes the rate of elimination divided by the concentration. The term bioavailability denotes the share of a dose that reaches the circulation, judged against a reference dose that is usually intravenous.

≈ marks a conversion by molar mass, not a printed value.

Chain of Voltage-gated inwardly rectifying potassium channel KCNH2 (Q12809 whole entry): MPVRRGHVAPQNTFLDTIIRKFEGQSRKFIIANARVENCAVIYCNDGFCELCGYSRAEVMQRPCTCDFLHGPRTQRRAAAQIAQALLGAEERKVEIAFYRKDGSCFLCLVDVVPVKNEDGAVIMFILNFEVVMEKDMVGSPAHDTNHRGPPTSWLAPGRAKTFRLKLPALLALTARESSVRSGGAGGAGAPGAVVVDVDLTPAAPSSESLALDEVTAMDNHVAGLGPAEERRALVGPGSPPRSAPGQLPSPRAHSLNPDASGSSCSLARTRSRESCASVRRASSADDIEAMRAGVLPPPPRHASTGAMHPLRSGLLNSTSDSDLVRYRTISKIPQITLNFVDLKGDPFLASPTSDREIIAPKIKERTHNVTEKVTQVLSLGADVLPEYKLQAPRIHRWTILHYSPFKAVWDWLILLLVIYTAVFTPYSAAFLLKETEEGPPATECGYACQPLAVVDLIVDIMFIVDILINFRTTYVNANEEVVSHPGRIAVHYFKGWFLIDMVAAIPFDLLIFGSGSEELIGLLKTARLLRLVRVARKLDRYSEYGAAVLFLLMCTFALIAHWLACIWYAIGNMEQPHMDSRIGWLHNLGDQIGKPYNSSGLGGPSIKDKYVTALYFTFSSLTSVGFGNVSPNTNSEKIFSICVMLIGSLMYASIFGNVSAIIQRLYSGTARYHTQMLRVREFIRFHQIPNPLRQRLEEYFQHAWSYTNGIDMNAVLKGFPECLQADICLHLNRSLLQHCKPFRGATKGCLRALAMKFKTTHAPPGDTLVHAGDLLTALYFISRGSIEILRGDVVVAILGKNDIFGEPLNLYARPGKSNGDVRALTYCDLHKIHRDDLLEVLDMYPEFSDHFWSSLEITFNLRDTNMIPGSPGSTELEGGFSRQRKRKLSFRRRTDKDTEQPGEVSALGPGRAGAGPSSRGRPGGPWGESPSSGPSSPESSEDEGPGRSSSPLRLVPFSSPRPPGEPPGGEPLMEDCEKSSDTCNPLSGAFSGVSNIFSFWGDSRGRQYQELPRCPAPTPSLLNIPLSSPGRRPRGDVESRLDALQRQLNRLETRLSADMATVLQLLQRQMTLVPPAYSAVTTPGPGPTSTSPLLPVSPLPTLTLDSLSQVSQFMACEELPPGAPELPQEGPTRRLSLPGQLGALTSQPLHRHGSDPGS
T1 sequence (Q12809 whole entry): as above

Regarding `COc1nc2ccc(Br)cc2cc1[C@@H](c1cccc(C)c1F)[C@@](O)(CCN(C)C)c1cc(SC)nc(SC)c1` (racemic), the MIC90 in data set [1] was 0.06 µg/mL (≈ 0.0951 µM); in data set [3], less than 0.004 µg/mL. This compound came in with an inhibition at 3 µM on hERG (KCNH2) [2] of 13%.
`COc1cc([C@](O)(CCN(C)C)[C@@H](c2cc3cc(Br)ccc3nc2OC)c2cccc(C)c2F)cc(OC(F)F)n1` (racemic): the MIC90 in data set [1] was determined as 0.03 µg/mL (≈ 0.0473 µM); in [3] it was 0.01 µg/mL (≈ 0.0158 µM). At hERG (KCNH2) [4], this compound yielded an inhibition at 10 µM of 3%.
Consider `CCSc1cc([C@](O)(CCN(C)C)[C@@H](c2cc3cc(C#N)ccc3nc2OC)c2cccc(C)c2F)cc(SCC)n1` (racemic), for which the AUC(0-inf) in data set [5] came to 4000 ng·h/mL. For the same compound, the IC50 was more than 10 µg/mL in the data set with Vero and more than 10 µM in [6]. The values for the MIC90 in [1] and in data set [3] were 0.06 µg/mL (≈ 0.0992 µM) and less than 0.02 µg/mL, respectively. This compound also returned a clearance in [7] of 9.4 mL/min/kg. For the same compound, the results for the microsomal CLint in data set [8] and in data set [9] were 33 µL/min/mg and 9.1 µL/min/mg, respectively. Moreover, the Vz/F in data set [10] stood at 41 L/kg. In data set [11], this compound showed a bioavailability of 22%.
Consider `CCSc1cc([C@](O)(CCN(C)C)[C@H](c2cccc(C)c2)c2cc3cc(C#N)ccc3nc2OC)cc(N(C)C)n1` (racemic), for which the values for the MIC90 in [1] and in data set [3] were 0.17 µg/mL (≈ 0.298 µM) and 0.12 µg/mL (≈ 0.211 µM), respectively. At hERG (KCNH2) [2], this compound had an inhibition at 3 µM of 51%.
On the same counts, the results for `CCSc1cc([C@](O)(CCN(C)C)[C@H](c2cccc(C)c2)c2cc3cc(Br)ccc3nc2OC)cc(N(C)C)n1` (racemic) are 0.12 µg/mL (≈ 0.192 µM), 0.14 µg/mL (≈ 0.224 µM) and 23%.
Consider `CCSc1cc([C@](O)(CCN(C)C)[C@@H](c2cc3cc(C#N)ccc3nc2OC)c2cccc(OC)c2F)cc(SCC)n1` (racemic), for which the AUC(0-inf) in [5] came to 1400 ng·h/mL. The half-maximal inhibitory concentration (IC50) is more than 10 µg/mL in the data set with Vero and more than 10 µM in data set [6]. The MIC90 in [1] was 0.2 µg/mL (≈ 0.322 µM); in [3] it was 0.1 µg/mL (≈ 0.161 µM). Further, the clearance in data set [7] was 29 mL/min/kg. Also, the microsomal CLint was determined as 27 µL/min/mg in [8] and 17 µL/min/mg in data set [9]. Also, the Vz/F in data set [10] worked out at 93 L/kg. This compound also gave a bioavailability in [11] of 24%.
Compound `CCSc1cc([C@](O)(CCN(C)C)[C@@H](c2cc3cc(Br)ccc3nc2OC)c2cccc3c2OCO3)cc(SCC)n1` (racemic) showed an AUC(0-inf) in data set [5] of 5500 ng·h/mL. Besides, the IC50 with Vero was more than 10 µg/mL; in data set [6], more than 10 µM. The MIC90 worked out at 0.06 µg/mL (≈ 0.0895 µM) in data set [1] and 0.01 µg/mL (≈ 0.0149 µM) in data set [3]. Further, the clearance in data set [7] is 3.4 mL/min/kg. For the same compound, the figures for the microsomal CLint in data set [8] and in data set [9] were 12 µL/min/mg and 9.5 µL/min/mg, respectively. The Vz/F in [10] amounted to 9.4 L/kg. For the same compound, in [11], the bioavailability came out at 11%.
As to `COc1cc([C@](O)(CCN(C)C)[C@@H](c2cc3cc(Br)ccc3nc2OC)c2cccc(OC)c2F)cc(OC)n1` (racemic) [TBAJ-587], in [1], the MIC90 came out at 0.01 µg/mL (≈ 0.0163 µM). Besides, the microsomal CLint in [9] came out at 2.2 µL/min/mg. In [12], the fraction unbound was less than 0.005.
Consider `COc1cc([C@](O)(CCN(C)C)[C@@H](c2cc3cc(Br)ccc3nc2OC)c2cc(OC)nc(OC)c2OC)cc(OC)n1` (racemic) [TBAJ-876], for which the fraction unbound in data set [12] is less than 0.005.
For the compound `COc1nc2ccc(Br)cc2cc1[C@@H](c1ccccc1)[C@@](O)(CCN(C)C)c1cccc2ccccc12` [BEDAQUILINE], the area under the curve AUC(0-inf) in [5] stood at 17400 ng·h/mL. Moreover, the MIC90 worked out at 0.06 µg/mL (≈ 0.108 µM) in [1] and 0.03 µg/mL (≈ 0.054 µM) in [3]. Further, in data set [12], the fraction unbound was less than 0.005.

Source of the values: ChEMBL document CHEMBL4610003 (Bioorg Med Chem, 2020).
